How the values were obtained:
HeLa [1] = assay: Cytotoxicity against human HeLa cells assessed as reduction in cell viability after 48 hrs by Alamar blue staining based fluorescence assay; type: functional
Summary of the method: (§1)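 HeLa cells seeded at 1×10^5 cells/ml in MEM with 10% FBS, 1% NEAA, 2 mM glutamine and 1% antibiotic-antimycotic, grown 24 h at 37°C under 5% CO2. Compounds then added for 48 h at concentrations up to 1.6 mM. Readings normalized to DMSO-only controls set at 100%.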

HeLa [2] = assay: Cytotoxicity against human HeLa cells assessed as reduction in cell viability at 2.5 uM after 48 hrs by Alamar blue staining based fluorescence assay relative to control; type: functional
Summary of the method: as §1, with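 “mM. Alamar blue applied for 3 h, plates cooled to room temperature, fluorescence read at ex 544, em 590 nm.” for “mM.”, “100%. IC50 taken from concentration-response curve fits, mean ± SEM, n=3-4.” for “100%.”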

HeLa [3] = assay: Cytotoxicity against human HeLa cells assessed as reduction in cell viability at 1 uM after 48 hrs by Alamar blue staining based fluorescence assay relative to control; type: functional
Summary of the method: as §1, with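 “mM. Alamar blue applied for 3 h, plates cooled to room temperature, fluorescence read at ex 544, em 590 nm.” for “mM.”, “100%. IC50 taken from concentration-response curve fits, mean ± SEM, n=3-4.” for “100%.”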

HeLa [4] = assay: Cytotoxicity against human HeLa cells assessed as reduction in cell viability at 5 uM after 48 hrs by Alamar blue staining based fluorescence assay relative to control; type: functional
Summary of the method: as §1, with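 “mM. Alamar blue applied for 3 h, plates cooled to room temperature, fluorescence read at ex 544, em 590 nm.” for “mM.”, “100%. IC50 taken from concentration-response curve fits, mean ± SEM, n=3-4.” for “100%.”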

HeLa [5] = assay: Induction of morphological changes in human HeLa cells assessed as loss of cells by microscopic method; type: functional, cell-based
Summary of the method: (§2)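 HeLa cells seeded at 1×10^5 cells/ml and grown for 24 h at 37°C under 5% CO2, then exposed to compounds for 48 h. Cell loss and rounding of the remaining cells were judged against DMSO-treated controls by inverted phase microscopy at ×10 magnification, with camera images taken after treatment.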

HeLa [6] = assay: Induction of morphological changes in human HeLa cells assessed as cell rounding by microscopic method; type: functional, cell-based; summary of the method: as §2

SMILES | Activity (HeLa [1]) | IC50 (HeLa [1]) | Activity (HeLa [2]) | Activity (HeLa [3]) | Activity (HeLa [4]) | Activity (HeLa [5]) | Activity (HeLa [6])
COC(=O)c1cc(OC)c(CCc2c(OC)cc(C(=O)OC)cc2OC)c(OC)c1 | Dose-dependent effect | 46.5 µM | – | – | – | – | –
COc1cccc2c1C(=O)c1c(O)c3c(c(O)c1C2=O)C[C@@](O)(C(=O)CO)C[C@@H]3O[C@H]1C[C@H](N)[C@H](O)[C@H](C)O1 [DOXORUBICIN] | – | 2.3 µM | 50.8% | 106.5% | 40% | – | –
C=C1C(=O)O[C@@H]2/C=C(/C)[C@H](O)C/C=C(\C)[C@@H](O)[C@H](OC(=O)/C(C)=C\C)[C@@H]12 | Dose-dependent effect | 36.2 µM | – | – | – | Dose-dependent effect | Dose-dependent effect
COC(=O)c1cc(O)c(O)c(O)c1 [GALLIC ACID METHYL ESTER] | Dose-dependent effect | 267 µM | – | – | – | – | –

— ChEMBL document CHEMBL4011600, “Identification of compounds with cytotoxic activity from the leaf of the Nigerian medicinal plant, Anacardium occidentale L. (Anacardiaceae)” (Bioorg Med Chem, 2017)
